This note sets out measurements from ChEMBL document CHEMBL5532699, “Design, docking optimization, and evaluation of biotin-PEG4-1,8-naphthalimide as a potent and safe antitumor agent with dual targeting of ferroptosis and DNA” (RSC Med Chem, 2024).

The source made the active and inactive calls. The rule behind the calls is not given here. Where only a bound is given, the exact number is not on record here.

Series [1] relates to MGC-803. Nature of the series: Induction of apoptosis in human MGC-803 cells. The series is classed as functional, cell-based.
Series [2] is described as follows: Toxicity in nude mouse xenografted with human MGC-803 cells assessed as effect on animal behavior at 24 to 48 mg/kg, ip administered once every two days for 21 days. Format: organism-based. The note with it: in vivo, 504 h, dose 24-48 mg/kg, time 21 day. Summed up:
(§1)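 1×10^6 tumor cells injected s.c. into the right flank of nude mice. At mean tumor volume 60–80 mm³, animals randomized to vehicle or treatment groups (n = 6). Compound in 5% v/v DMSO/saline given i.p. every 2 days. Tumor size and weight recorded; volume = lw²/2 from length and width. Body weight tracked as the systemic toxicity index.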

Series [3] relates to U-251. Nature of the series: Antiproliferative activity against human U-251 cells incubated for 48 hrs by MTT assay. The series is classed as functional, cell-based. The following applies: U-251, 48 h. The procedure, abridged:
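Monolayer cells in DMEM with 10% FBS, penicillin and streptomycin, 37°C, 5% CO2. Exponentially growing cells were seeded in 96-well plates and exposed to compound for 48 h. MTT was then added for 4 h at 37°C. Medium was removed, formazan dissolved in DMSO, and OD read at 490 nm. Each plate had five replicate wells, and assays were repeated three times per line.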

Series [4] concerns MGC-803. Nature of the series: Antitumor activity against human MGC-803 cells xenografted in nude mouse assessed as tumor inhibition ratio at 12 mg/kg, ip administered once every two days for 21 days relative to control. The series is classed as functional. The following applies: MGC-803, 504 h, time 21 day. The procedure, abridged: as §1
Series [5] is described as follows: Toxicity in nude mouse xenografted with human MGC-803 cells assessed as pathological changes in spleen at 12 to 48 mg/kg, ip administered once every two days for 21 days by H and E staining based analysis. The series is classed as organism-based. The following applies: in vivo, 504 h, dose 12-48 mg/kg, time 21 day. Summed up: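 Nude mice carrying s.c. xenografts (1×10^6 cells, right flank) randomized at 60–80 mm³ (n = 6), dosed i.p. every 2 days in 5% v/v DMSO/saline. Major organs examined by H&E staining at 200× magnification.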

Series [6] relates to MGC-803. Put plainly: Induction of cell cycle arrest in human MGC-803 cells assessed as accumulation of cells at G0/G1 phase at 100 uM incubated for 24 hrs by PI staining based flow cytometry (Rvb=59.09%). Format: functional.

`CN(C)CCN1C(=O)c2cccc3c(N4CCN(C(=O)CCOCCOCCOCCOCCNC(=O)CCCCC5SCC6NC(=O)NC65)CC4)ccc(c23)C1=O` (stereo unspecified): the outcome in series [1] was inactive. Further, the Activity result is reported as “Non-Toxic” in series [2], “Non-Toxic” in series [5] and 39.71% in series [6]. The same molecule displayed an IC50 in series [3] of more than 50 µM. Further, the inhibition in vivo at 12 mg/kg in series [4] was 29.6%.
